These results are taken from ChEMBL document CHEMBL4350956, “Paired Utility of Aza-Amino Acyl Proline and Indolizidinone Amino Acid Residues for Peptide Mimicry: Conception of Prostaglandin F2α Receptor Allosteric Modulators That Delay Preterm Birth” (J Med Chem, 2019).

The source made the active and inactive calls. No cut-off for these calls is given here. Non-standard residues stand in square brackets, D forms with d. Residues, ends and D or L forms follow the SMILES beside them. *: point of attachment. Pro(cis-4-F) = O=C(O)[C@@H]1C[C@H](F)CN1; 3Pal = N[C@@H](Cc1cccnc1)C(=O)O; β3hF = N[C@H](CC(=O)O)Cc1ccccc1; PhAc = O=C(Cc1ccccc1)*; azaGly = NNC(=O)O

Assay [1] deals with Prostaglandin F2-alpha receptor (Mus musculus) (UniProt P43117). Kind of assay: Allosteric modulator activity at prostaglandin F2alpha receptor in CD-1 mouse myometrial strips assessed as inhibition of PGF2alpha- induced contraction at 10 uM pre-incubated for 20 mins followed by PGF2alpha challenge. In short, it runs like this:
(§1)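 Myometrial strips; baseline taken as mean tension of spontaneous contractions at start. Pretreated 20 min with modulator, then PGF2α challenge. Tension rise computed as […], X = PGF2α-induced change in mean tension (g), Y = initial reference response (g). % inhibition = (A-B)/A, A without and B with pretreatment. 5 experiments per group; means ± SEM.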

For assay [2] the target is unchanged. Kind of assay: Allosteric modulator activity at prostaglandin F2alpha receptor in CD-1 mouse myometrial strips assessed as inhibition of PGF2alpha- induced contraction at 1 uM pre-incubated for 20 mins followed by PGF2alpha challenge. In short, it runs like this: as §1

Prostaglandin F2-alpha receptor (Mus musculus), sequence (P43117 whole entry): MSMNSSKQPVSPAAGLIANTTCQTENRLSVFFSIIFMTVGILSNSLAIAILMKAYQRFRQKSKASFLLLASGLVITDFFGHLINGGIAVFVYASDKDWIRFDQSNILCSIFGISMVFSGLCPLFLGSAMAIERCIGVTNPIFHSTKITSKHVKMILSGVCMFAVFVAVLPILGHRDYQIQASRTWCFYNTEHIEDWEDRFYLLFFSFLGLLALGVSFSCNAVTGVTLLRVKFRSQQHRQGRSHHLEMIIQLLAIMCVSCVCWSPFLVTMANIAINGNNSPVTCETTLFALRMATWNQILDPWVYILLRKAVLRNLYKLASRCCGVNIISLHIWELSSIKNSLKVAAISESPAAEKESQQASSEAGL

`O=C(O)C[C@H](Cc1ccccc1)NC(=O)[C@H](Cc1cccnc1)NC(=O)[C@@H]1CC[C@H]2CC[C@H](NC(=O)Cc3ccccc3)C(=O)N21`: in assay [1], the inhibition entry was “inactive”.
For `CN(C)CC#CCN(NC(=O)Cc1ccccc1)C(=O)N1CCC[C@H]1C(=O)N[C@@H](Cc1cccnc1)C(=O)N[C@H](CC(=O)O)Cc1ccccc1`, the inhibition entry in assay [2] and in assay [1] was “inactive” throughout.
Regarding `O=C(O)C[C@H](Cc1ccccc1)NC(=O)[C@H](Cc1cccnc1)NC(=O)[C@@H]1CCCN1C(=O)N(Cc1cn(-c2ccc(F)cc2)nn1)NC(=O)Cc1ccccc1`, the inhibition result in assay [2] and in assay [1] was “inactive” throughout.
On to `O=C(O)C[C@H](Cc1ccccc1)NC(=O)[C@H](Cc1cccnc1)NC(=O)[C@@H]1CCCN1C(=O)N(Cc1cn(-c2ccccc2)nn1)NC(=O)Cc1ccccc1`, for which the inhibition entry in assay [2] and in assay [1] was “inactive” throughout.
Consider `N[C@H]1C[C@@H](C(=O)N[C@@H](Cc2cccnc2)C(=O)N[C@H](CC(=O)O)Cc2ccccc2)N(C(=O)N(Cc2ccccc2)NC(=O)Cc2ccccc2)C1`, for which the inhibition entry in assay [2] and in assay [1] was “Active” in each case.
Consider `Cc1ccc(CN(NC(=O)Cc2ccccc2)C(=O)N2CCC[C@H]2C(=O)N[C@@H](Cc2cccnc2)C(=O)N[C@H](CC(=O)O)Cc2ccccc2)cc1`, for which the inhibition entry in assay [2] and in assay [1] was “inactive” throughout.
Consider `O=C(O)C[C@H](Cc1ccccc1)NC(=O)[C@H](Cc1cccnc1)NC(=O)[C@@H]1C[C@H](F)CN1C(=O)NNC(=O)Cc1ccccc1` (PhAc-[azaGly][Pro(cis-4-F)][3Pal][β3hF]-OH), for which the inhibition result in assay [2] and in assay [1] was “Active” in each case.
Turning to `O=C(O)C[C@H](Cc1ccccc1)NC(=O)[C@H](Cc1cccnc1)NC(=O)[C@@H]1C[C@@H](O)CN1C(=O)N(Cc1ccccc1)NC(=O)Cc1ccccc1`, the inhibition result in assay [2] and in assay [1] was “inactive” in each case.
For `C#CCN(NC(=O)Cc1ccccc1)C(=O)N1C[C@H](F)C[C@H]1C(=O)N[C@@H](Cc1cccnc1)C(=O)N[C@H](CC(=O)O)Cc1ccccc1`, the inhibition entry in assay [2] and in assay [1] was “inactive” each time.
With `O=C(O)C[C@H](Cc1ccccc1)NC(=O)[C@H](Cc1cccnc1)NC(=O)[C@@H]1CCCN1C(=O)N(Cc1ccc([N+](=O)[O-])cc1)NC(=O)Cc1ccccc1`, the inhibition entry in assay [2] and in assay [1] was “inactive” each time.
On to `O=C(O)C[C@H](Cc1ccccc1)NC(=O)[C@H](Cc1cccnc1)NC(=O)[C@@H]1C[C@H](F)CN1C(=O)N(Cc1ccccc1)NC(=O)Cc1ccccc1`, for which the inhibition entry in assay [2] and in assay [1] was “inactive” in each case.
For `O=C(O)C[C@H](Cc1ccccc1)NC(=O)[C@H](Cc1cccnc1)NC(=O)[C@@H]1C[C@H](O)[C@@H]2CC[C@H](NC(=O)Cc3ccccc3)C(=O)N12`, the inhibition entry in assay [2] and in assay [1] was “inactive” in each case.
With `O=C(O)C[C@H](Cc1ccccc1)NC(=O)[C@H](Cc1cccnc1)NC(=O)[C@@H]1CCCN1C(=O)N(Cc1cn(-c2ccc(I)cc2)nn1)NC(=O)Cc1ccccc1`, the inhibition entry in assay [2] and in assay [1] was “inactive” each time.
On to `O=C(O)C[C@H](Cc1ccccc1)NC(=O)[C@H](Cc1cccnc1)NC(=O)[C@@H]1C[C@@H](O)CN1C(=O)NNC(=O)Cc1ccccc1`, for which the inhibition entry in assay [2] and in assay [1] was “inactive” in each case.
On to `C#CCN(NC(=O)Cc1ccccc1)C(=O)N1C[C@@H](F)C[C@H]1C(=O)N[C@@H](Cc1cccnc1)C(=O)N[C@H](CC(=O)O)Cc1ccccc1`, for which the inhibition result in assay [2] and in assay [1] was “inactive” each time.
In the case of `O=C(O)C[C@H](Cc1ccccc1)NC(=O)[C@H](Cc1cccnc1)NC(=O)[C@@H]1CCC2=CC[C@H](NC(=O)Cc3ccccc3)C(=O)N21`, in assay [2], the inhibition entry was “inactive”.
